# Source: PubChem (several laboratories)
# IMP-1 inhibitor = blocks Pseudomonas aeruginosa IMP-1 metallo-beta-lactamase. inhibition, % at 5.6 µM. hit rate 0.45% among 290,000. purified IMP-1, nitrocefin hydrolysis, epi-absorbance fluorescence;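 active means inhibition above the mean plus 3 SD of all compounds in the same screening run, cut at about 4.5% in these data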;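 further: 0% = IMP-1 with DMSO and 100% = DMSO wells lacking enzyme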
#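 Material – recombinant IMP-1 enzyme, purified · Amount – IMP-1 0.2 nM before substrate addition · Medium – HEPES buffer pH 7.1 with ZnSO4 and Brij 35 · Timing – 25 °C, 15 min preincubation, 25 min reaction · Measured by – plate fluorescence quenching by hydrolysis product, ex 480/em 530 nm · Read-out – percent enzyme inhibition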
# PLC-beta3 inh = blocks human PLC-beta3 enzyme activity | AID 720704 | Purified PLC-beta3, fluorogenic substrate, fluorescence | inhibition, % at 12.2 µM | hit rate 0.18% among 370,000; in the data active means inhibition above about 11%;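 further: 0% = median of compound wells on plate and 100% = full blocker control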
# PvdQ acylase = P. aeruginosa PvdQ acylase inhibition | hit rate 0.063% among 340,000 | inhibition, % at 10 µM | purified PvdQ acylase, fluorescence plate reader; in the data active means inhibition above about 30%, passing the limit was not always enough;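 further: 0% = vehicle neutral wells and 100% = reference inhibitor wells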
# PLCg1 inh = blocks human PLC-gamma1 enzyme activity | P19174 | hit rate 0.84% among 370,000 | purified PLC-gamma1, fluorogenic substrate, fluorescence | inhibition, % at 12.2 µM; in the data active means inhibition above about 9.5%
# VIM-2 inhibitor = blocks Pseudomonas aeruginosa VIM-2 metallo-beta-lactamase. inhibition, % at 5.6 µM. AID 1527. purified VIM-2, nitrocefin hydrolysis, epi-absorbance fluorescence. hit rate 0.89% among 290,000;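 active means inhibition above the mean of all tested compounds plus 3 SD, cutoff set per screening run, cut at about 7.5% in these data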;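 further: red hydrolysis product quenches plate fluorescence so inhibitors raise well fluorescence; 0% = enzyme with DMSO and 100% = DMSO without enzyme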
# * hit, by the source's call; i = inactive; . = no result given. Compounds with a hit are over-represented: about 2% of the library has one in this group of screens.
SMILES,IMP-1 inhibitor,PLC-beta3 inh,PvdQ acylase,PLCg1 inh,VIM-2 inhibitor
COc1ccc(Nc2nnc(-c3ccncc3)s2)cc1Cl,17*,-16,-11,-4,1
Nc1nc(-c2ccco2)nn1C(=O)c1ccccc1,-1,2,-2,-1,-3
CC(C)N(C(=O)c1ccc(C(=O)Nc2ccc([N+](=O)[O-])cc2)cc1)C(C)C,5.6*,.,2,.,2
O=C(CCn1c(=O)c2cccn2c2cccnc21)NCc1cccc(Cl)c1,22*,5,-9,1,-6
C=CCN1[C@@H](CC(C)C)COc2cc(F)ccc2S1(=O)=O,.,0,.,-1,.
Cc1cc2[nH]c3c(c[n+](C)c4ccccc34)c2cc1C,11*,i,-20,i,6
COc1ccc(-c2cn3cc(C)ccc3n2)cc1F,-5,-16,59*,-15,-2
CCCc1cc(=O)oc2cc(OCC(=O)NCC(O)c3ccccc3)ccc12 (centres undefined),42*,1,-9,0,-1
CC1(C)C(C#N)=C(N)Oc2c1c(=O)oc1ccccc21,4.9*,-12,-2,-3,1
NNC(=O)c1nc[nH]c1C(=O)Nc1ccccn1,7.6*,-3,-2,-4,-3
COc1ccc(-c2cc(C(=O)Nc3cc(Cl)ccc3O)no2)cc1,25*,-5,-5,0,-5
CCCn1c2ccc(C)cc2c2n[nH]c(=S)nc21,-7,-4,12,0,2
Cc1c(C)c2ccc(OC(C)C(=O)NCCN3CCOCC3)c(C)c2oc1=O (centres undefined),-3,-26,-6,-11,7
CCNc1ccc(Br)cc(C(=O)/C=C/c2ccccc2Cl)c1=O,11*,-64,-1,-42,0
CCCCOc1ccc(C(=O)NC2CCCCN(Cc3ccc(Cl)cc3)C2=O)cc1 (centres undefined),.,3,.,6,.
c1ccc2c(c1)N=C(N1CCN(Cc3ccc4c(c3)OCO4)CC1)c1ccccc1S2,.,2,.,1,.
O=C(NC1CCCCN(Cc2ccc(Cl)cc2)C1=O)c1cccs1 (centres undefined),.,-2,.,0,.
CCOC(=O)n1c(=O)n(Cc2ccccc2Cl)c2ccccc21,-1,0,-4,-4,-1
COC(=O)[C@]12C[C@H](CC(=O)NCc3cccc4ccccc34)C(=O)N(Cc3ccco3)C1=C[C@H](C(C)(C)C)O[C@@H]2C,.,-2,.,1,.
C=CCn1c(Cc2cccs2)nnc1SCC(=O)Nc1ccc(C)cc1,.,3,.,-4,.
CCOc1ccc(CNC(=O)Cn2nc(C)c3c(C)n(-c4ccc(C)cc4)nc3c2=O)cc1,11*,-3,-9,1,0
CC(C)(C)OC(=O)n1ccc2ccc(-c3ccc4cc[nH]c4c3)cc21,.,-45,.,-25,.
COc1cc(NC(=O)C2CCN(c3nnc(-n4cccc4)s3)CC2)cc(OC)c1,.,-1,.,3,.
CCCN1CCc2c(sc(NC(=O)c3ccc(S(=O)(=O)N(C)c4ccccc4)cc3)c2C(=O)NC)C1,9.6*,-241,-6,-178,5
CC(=O)OCCCN1C(=O)c2cccc3cc(Br)cc(c23)C1=O,0,.,.,.,12*
SMILES,IMP-1 inhibitor,PLC-beta3 inh,PvdQ acylase,PLCg1 inh,VIM-2 inhibitor
Cc1ccc(-c2nc3ccsc3c(=O)o2)cc1,-1,1,66*,2,2
O=C(CN1CCOCC1)NNc1c2ccccc2nc2ccccc12,0,-56,0,-49,0
Cc1c(-n2c(SCC(=O)O)nnc2-c2ccccc2Br)c(=O)n(-c2ccccc2)n1C,-3,-2,-3,1,12*
COc1ccc(C(=O)Nc2nnc(-c3ccco3)s2)cc1,7.3*,-26,11,-17,1
COC(=O)C1CN(Cc2ccc(OC)cc2)CCS(=O)(=O)N1Cc1cn(Cc2ccc(C)cc2)nn1 (centres undefined),.,-1,.,0,.
CN(CCO)c1cccc2c1S(=O)(=O)N(Cc1cn(Cc3cccc(F)c3)nn1)Cc1ccccc1O2,.,-4,.,1,.
Cc1cc(=O)oc2c3c(cc(OCC(=O)NC(Cc4ccc(Cl)cc4)C(=O)O)c12)OC(C)(C)CC3 (centres undefined),-2,i,-4,i,7
COCCNC(=O)c1onc(CSc2cccc(OC)c2)c1C(=O)O,-3,0,-9,-1,-2
O=C1CSC(=S)N1c1cccc(F)c1,4.9*,-7,-12,-1,2
Cc1cnc(N)c2c(=O)oc3ccccc3c12,-4,-36,-11,-31,8.4*
CSCC[C@H](NC(=O)N1CCn2c1nc1ccccc12)C(=O)NCc1ccc(F)cc1,51*,-4,-9,2,-2
Cc1ccc(NC(=O)Cn2nnc(C(=O)Nc3ccc(F)c(Cl)c3)c2N)cc1,1,-3,5,3,0
O=C(CCN1C(=O)/C(=C/c2ccccc2Cl)SC1=S)NN1CCOCC1,4.5*,-2,-6,4,4
CC(=O)N1c2cc(S(=O)(=O)N3CCN(c4ccccc4F)CC3)c(Br)cc2CC1C (centres undefined),.,0,.,3,.
CCOC(=O)c1c(S(=O)(=O)N2CCN(C3CCCCC3)CC2)c(C)n(C)c1C,1,-11,7,-4,3
C=CCNC(=O)Nc1ccc2c(c1)[C@]1(CC(=O)N(CC(C)C)C1c1ccccc1)C(=O)N2C (some centres undefined),.,-3,.,0,.
CN(C)CCOCCOc1ccc(Cl)cc1C(C)(C)C,-2,-4,-11,5,-3
O=C(Nc1ccc(F)cc1Cl)C1CCCN1S(=O)(=O)c1cccc2cccnc12 (centres undefined),.,0,.,-2,.
COC(=O)[C@]12C[C@H](CC(=O)NCCCN3CCCC3=O)C(=O)N(Cc3ccco3)C1=C[C@H](COCc1ccccc1)O[C@@H]2C,.,0,.,-1,.
CCc1nnc(N2CCN(c3ncnc4c3oc3ccccc34)CC2)s1,-1,-4,-7,3,12*
Cc1ccc[n+](CC(=O)Nc2ccc(Cl)c([N+](=O)[O-])c2)c1,-1,-1,-11,-2,8.9*
N=c1c(C(=O)NCC2CCCO2)cc2c(=O)n3ccccc3nc2n1Cc1ccc(Cl)cc1 (centres undefined),3,i,-9,-382,9.9*
COC[C@H]1CCCN1c1ccc2c(c1)O[C@H]1CCN(C1)S2(=O)=O,.,3,.,1,.
CCOC(=O)C1=CCN(S(=O)(=O)c2ccc(Br)cc2)C1c1ccc(Br)cc1 (centres undefined),.,-11,.,-4,.
CCc1nc(SCC(=O)O)c2c3c(sc2n1)COC(C)(C)C3,-1,1,-10,7,8.1*
Cc1nc2ccccc2n1CCN1CCOCC1,-3,3,-7,2,-3
OC1=C(O)c2nc3cc(F)ccc3nc21,-3,-10,0,-5,8.2*
COc1ccccc1NC(=S)OC1CCC12CCC(c1ccccc1)CC2 (centres undefined),.,4,.,-2,.
Cc1ccsc1C=Nn1c(-c2n[nH]c3c2CCC3)n[nH]c1=S,.,1,.,0,.
Cc1c(OC(C)C(=O)NCCCN2CCOCC2)ccc2c3c(c(=O)oc12)CCCC3 (centres undefined),-1,-34,1,-21,11*
